{"data": "Published values of several laboratories", "effect on": "cell growth or viability", "note": "Lines come from different studies, so protocols differ. pEC50, pIC50: −log10 of the molar value."}
{"SMILES": "Fc1ccc2c(CNCC3(N4CCC(F)C4)COC3)c[nH]c2c1 (stereo not shown)", "cell line": "T98G", "tested at": "30 µM", "time": "48 h", "measurement": "viability", "result": "96.4%"}
{"SMILES": "COc1ccc2c(NN=Cc3ccc(Cl)cc3)ccnc2c1", "cell line": "HEK293", "measurement": "pIC50", "result": "< 5.00"}
{"SMILES": "CCN(c1cc(-c2ccc(CN3CCOCC3)cc2)cc(C(=O)NCc2c(C)cc(C)[nH]c2=O)c1C)C1CCOCC1", "cell line": "KARPAS-422", "time": "8 days", "measurement": "GI50", "result": "0.25 µM"}
{"SMILES": "c1cc2cc(CNCC3(N4CCCC4)COC3)ccc2[nH]1", "cell line": "T98G", "tested at": "30 µM", "time": "48 h", "measurement": "viability", "result": "98.2%"}
{"SMILES": "COc1cc(-c2ccc(-c3ccc(C(=N)N)nc3)s2)cc(OC)c1OC", "cell line": "SK-MEL-28", "method": "SRB", "measurement": "GI50", "result": "1.62 µM"}
{"SMILES": "C=CC(=O)N1CCC[C@@H](n2nc(-c3ccc(Oc4ccccc4)cc3)c3c(N)ncnc32)C1", "cell line": "KARPAS-422", "method": "ATP luminescence", "time": "72 h", "measurement": "GI50", "result": "21.6 µM"}
{"SMILES": "Cc1[nH]c(C)c(-c2ccc(OCc3ccccc3C(F)(F)F)nc2)c(=O)c1Br", "cell line": "HEK293", "measurement": "pIC50", "result": "< 5.00"}
{"SMILES": "c1ccc(-c2ccc(CNCC3(N4CCCC4)COC3)s2)cc1", "cell line": "GBM6", "tested at": "30 µM", "time": "48 h", "measurement": "viability", "result": "52.6%"}
{"SMILES": "Cc1nc2ccc(-c3ccc(OC(F)(F)F)cc3)cc2c(O)c1C#N", "cell line": "HEK293", "measurement": "pIC50", "result": "< 5.00"}
{"SMILES": "Cn1cc(-c2cc(N3CCCCS3(=O)=O)ccc2Oc2ccc(F)cc2F)c2c(F)c[nH]c2c1=O", "cell line": "TMD8", "method": "CCK-8", "time": "72 h", "measurement": "GI50", "result": "0.0093 µM"}
{"SMILES": "COc1cccc(Oc2ccccc2NC(=O)CNC(=O)c2cccc3ccccc23)c1", "cell line": "SK-MEL-28", "method": "SRB", "time": "48 h", "measurement": "GI50", "result": "4.37 µM"}
{"SMILES": "FC1CCN(C2(CNCc3ccc(-c4ccccc4)o3)COC2)C1 (stereo not shown)", "cell line": "GBM6", "tested at": "30 µM", "time": "48 h", "measurement": "viability", "result": "72.7%"}
{"SMILES": "COc1ccc(-c2ccc(-c3ccc(C(=N)N)nc3)s2)cc1", "cell line": "SK-MEL-28", "method": "SRB", "measurement": "GI50", "result": "1.75 µM"}
{"SMILES": "c1cc2c(cc1CNCC1(N3CCCC3)COC1)OCCO2", "cell line": "T98G", "tested at": "30 µM", "time": "48 h", "measurement": "viability", "result": "97.2%"}
{"SMILES": "Cc1[nH]c(C)c(-c2ccc(OCCCCSc3ccncc3)cc2)c(=O)c1Br", "cell line": "HEK293", "measurement": "pIC50", "result": "< 5.00"}
{"SMILES": "FC1CCN(C2(CNCc3ccc(-c4ccccc4Cl)o3)COC2)C1 (stereo not shown)", "cell line": "T98G", "tested at": "30 µM", "time": "48 h", "measurement": "viability", "result": "53.1%"}
{"SMILES": "COc1c(OCCCN2CCOCC2)ccc2c1N=C(NC(=O)c1cnc(N)nc1C)N1CCN=C21", "cell line": "KPL4", "measurement": "pEC50", "result": 8.64}
{"SMILES": "c1ccc(-c2n(Cc3ccc4ccccc4c3)cc[n+]2Cc2ccc3ccccc3c2)cc1", "cell line": "NCI-H322M", "method": "SRB", "measurement": "TGI", "result": "2.82 µM"}
{"SMILES": "O=C(Nc1cccc(-c2cccc(-c3nc4ccccc4[nH]3)c2)c1)NC1CC1c1ccccc1 (stereo not shown)", "cell line": "HEK293", "measurement": "pIC50", "result": "< 5.00"}
{"SMILES": "C=CC(=O)N1CCC[C@@H](n2nc(-c3ccc(Oc4ccccc4)cc3)c3c(N)ncnc32)C1", "cell line": "Rec1", "method": "ATP luminescence", "time": "72 h", "measurement": "GI50", "result": "3.3 µM"}
{"SMILES": "CCCc1n(Cc2ccc3ccccc3n2)cc[n+]1Cc1ccc2ccccc2c1", "cell line": "NCI-H322M", "method": "SRB", "measurement": "TGI", "result": "15 µM"}
{"SMILES": "Cc1ccc(/C=C2/SC(=Nc3ccccc3)NC2=O)c(C)c1", "cell line": "HEK293", "measurement": "pIC50", "result": "< 5.00"}
{"SMILES": "Fc1ccc2[nH]cc(CNCC3(N4CCC(F)C4)COC3)c2c1 (stereo not shown)", "cell line": "T98G", "tested at": "30 µM", "time": "48 h", "measurement": "viability", "result": "75.2%"}
{"SMILES": "COc1ccc(Oc2ccc(-c3c(C)[nH]c(C)c(Cl)c3=O)cc2)cc1", "cell line": "HEK293", "measurement": "pIC50", "result": "< 5.00"}
{"SMILES": "Clc1ccccc1-c1ccc(CNCC2(N3CCCC3)COC2)o1", "cell line": "T98G", "tested at": "30 µM", "time": "48 h", "measurement": "viability", "result": "94.9%"}
{"SMILES": "COc1ccc(-c2ccc(-c3ccc(C(=N)N)nc3)s2)cc1Cl", "cell line": "SK-MEL-28", "method": "SRB", "measurement": "GI50", "result": "1.73 µM"}
{"SMILES": "Cc1[nH]c2ccc(C#N)cc2c(=O)c1Br", "cell line": "HEK293", "measurement": "pIC50", "result": "< 5.00"}
{"SMILES": "COc1c(OCCCN2CCOCC2)ccc2c1N=C(NC(=O)c1sc(C)nc1C)N1CCN=C21", "cell line": "KPL4", "measurement": "pEC50", "result": 7.07}
